From ChEMBL document CHEMBL1135024, “Studies toward the discovery of the next generation of antidepressants. Part 2: incorporating a 5-HT(1A) antagonist component into a class of serotonin reuptake inhibitors” (Bioorg Med Chem Lett, 2002)
One block for each compound: values may come before it.

Tests used:
[1] = target: Sodium-dependent serotonin transporter (Homo sapiens, UniProt P31645); assay: Affinity for HC Serotonin transporter determined in vitro by incubating compound and [3H]5-HT with human carcinoma (Jar cells), previously treated with staurosporine; assay type: cell-based
Chain of Sodium-dependent serotonin transporter (Homo sapiens, UniProt P31645) (P31645 whole entry): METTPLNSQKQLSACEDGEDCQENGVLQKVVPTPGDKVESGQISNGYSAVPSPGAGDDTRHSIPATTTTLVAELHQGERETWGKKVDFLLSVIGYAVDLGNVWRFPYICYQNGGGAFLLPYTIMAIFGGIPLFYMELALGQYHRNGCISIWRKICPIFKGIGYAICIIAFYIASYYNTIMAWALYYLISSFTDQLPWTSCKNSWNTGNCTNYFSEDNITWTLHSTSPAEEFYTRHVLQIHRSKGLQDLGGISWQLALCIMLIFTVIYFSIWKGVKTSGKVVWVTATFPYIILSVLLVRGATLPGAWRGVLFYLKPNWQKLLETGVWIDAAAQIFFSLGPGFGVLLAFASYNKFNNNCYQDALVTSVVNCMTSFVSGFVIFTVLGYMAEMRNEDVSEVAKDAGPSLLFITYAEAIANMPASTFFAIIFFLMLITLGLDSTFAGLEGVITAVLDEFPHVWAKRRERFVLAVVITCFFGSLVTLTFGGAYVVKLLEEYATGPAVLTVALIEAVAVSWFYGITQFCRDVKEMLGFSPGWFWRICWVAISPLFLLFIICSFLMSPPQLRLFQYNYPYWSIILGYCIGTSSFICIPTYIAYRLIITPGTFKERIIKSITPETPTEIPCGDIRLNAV
How it was run: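 Read-out is specific [³H]-5-HT uptake into Jar human carcinoma cells pretreated with staurosporine to enhance transporter expression, after incubation with the test compound.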

[2] = target: Sodium-dependent serotonin transporter (Rattus norvegicus, UniProt P31652); assay: Affinity for RB Serotonin transporter was determined in vitro by incubating compound
Chain of Sodium-dependent serotonin transporter (Rattus norvegicus, UniProt P31652) (P31652 whole entry): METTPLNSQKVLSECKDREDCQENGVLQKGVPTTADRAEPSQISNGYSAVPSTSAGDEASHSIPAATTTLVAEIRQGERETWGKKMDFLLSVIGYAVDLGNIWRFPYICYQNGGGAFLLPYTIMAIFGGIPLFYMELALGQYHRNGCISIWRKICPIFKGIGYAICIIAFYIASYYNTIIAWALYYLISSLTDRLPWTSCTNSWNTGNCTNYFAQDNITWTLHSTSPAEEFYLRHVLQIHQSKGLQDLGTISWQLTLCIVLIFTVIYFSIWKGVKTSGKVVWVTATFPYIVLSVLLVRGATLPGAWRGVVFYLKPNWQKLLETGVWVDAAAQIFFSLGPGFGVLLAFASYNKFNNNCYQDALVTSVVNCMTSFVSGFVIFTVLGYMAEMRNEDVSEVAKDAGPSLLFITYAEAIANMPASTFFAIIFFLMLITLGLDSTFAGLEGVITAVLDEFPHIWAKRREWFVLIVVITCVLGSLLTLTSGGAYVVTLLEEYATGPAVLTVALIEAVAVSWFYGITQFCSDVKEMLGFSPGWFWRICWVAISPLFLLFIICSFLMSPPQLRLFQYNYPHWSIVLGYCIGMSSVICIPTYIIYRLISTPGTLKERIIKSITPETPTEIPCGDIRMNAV
How it was run: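 Radioligand binding to the 5-HT transporter with [³H]-paroxetine. Ki values are the mean of 2–3 experiments, each run in triplicate at six concentrations. 95% confidence limits were generally within 15% of the mean.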

[3] = target: T1, 5-hydroxytryptamine receptor 1A (Homo sapiens, UniProt P08908); assay: In vitro binding affinity towards Human 5-hydroxytryptamine 1A receptor by the displacement of [3H]8-OH-DPAT; assay type: single protein
T1 sequence (P08908 whole entry): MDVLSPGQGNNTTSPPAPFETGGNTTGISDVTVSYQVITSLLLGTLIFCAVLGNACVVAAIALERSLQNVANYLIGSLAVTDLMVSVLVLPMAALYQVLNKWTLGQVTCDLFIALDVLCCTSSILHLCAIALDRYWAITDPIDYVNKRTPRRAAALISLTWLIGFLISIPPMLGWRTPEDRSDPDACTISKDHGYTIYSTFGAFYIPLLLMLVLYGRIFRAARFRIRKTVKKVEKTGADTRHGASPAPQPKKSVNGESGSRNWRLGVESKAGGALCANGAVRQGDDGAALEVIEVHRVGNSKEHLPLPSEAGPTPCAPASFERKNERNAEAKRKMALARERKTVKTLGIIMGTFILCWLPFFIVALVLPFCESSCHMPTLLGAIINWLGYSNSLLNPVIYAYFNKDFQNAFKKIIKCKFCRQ
How it was run: (§1)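 Displacement binding: [³H]-prazosin for α1 and [³H]-8-OH-DPAT for human 5-HT1A. Ki values are the mean of 2–3 experiments at six concentrations, each in triplicate. 95% confidence limits were generally within 15% of the mean.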

[4] = target: T2, Adrenergic receptor alpha-1 (Rattus norvegicus, UniProt P15823+P23944+P43140); assay: In vitro binding affinity towards Alpha-1 adrenergic receptor was determined by the displacement of [3H]prazosin; assay type: protein assay; how it was run: as §1
T2 sequence (P15823 whole entry): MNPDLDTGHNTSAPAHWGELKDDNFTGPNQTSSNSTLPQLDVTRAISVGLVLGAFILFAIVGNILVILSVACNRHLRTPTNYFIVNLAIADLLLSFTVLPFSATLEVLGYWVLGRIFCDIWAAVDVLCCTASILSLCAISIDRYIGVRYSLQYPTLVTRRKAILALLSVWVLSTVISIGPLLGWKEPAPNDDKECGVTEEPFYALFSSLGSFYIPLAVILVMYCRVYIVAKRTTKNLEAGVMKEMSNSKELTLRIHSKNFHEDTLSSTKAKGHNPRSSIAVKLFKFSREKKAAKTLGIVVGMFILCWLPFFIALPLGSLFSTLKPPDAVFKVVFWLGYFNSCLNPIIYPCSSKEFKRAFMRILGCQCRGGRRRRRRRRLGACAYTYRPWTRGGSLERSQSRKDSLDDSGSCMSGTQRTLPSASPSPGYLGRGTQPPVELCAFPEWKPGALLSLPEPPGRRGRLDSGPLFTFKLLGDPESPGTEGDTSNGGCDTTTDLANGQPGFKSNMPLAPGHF
T2 sequence (P23944 whole entry): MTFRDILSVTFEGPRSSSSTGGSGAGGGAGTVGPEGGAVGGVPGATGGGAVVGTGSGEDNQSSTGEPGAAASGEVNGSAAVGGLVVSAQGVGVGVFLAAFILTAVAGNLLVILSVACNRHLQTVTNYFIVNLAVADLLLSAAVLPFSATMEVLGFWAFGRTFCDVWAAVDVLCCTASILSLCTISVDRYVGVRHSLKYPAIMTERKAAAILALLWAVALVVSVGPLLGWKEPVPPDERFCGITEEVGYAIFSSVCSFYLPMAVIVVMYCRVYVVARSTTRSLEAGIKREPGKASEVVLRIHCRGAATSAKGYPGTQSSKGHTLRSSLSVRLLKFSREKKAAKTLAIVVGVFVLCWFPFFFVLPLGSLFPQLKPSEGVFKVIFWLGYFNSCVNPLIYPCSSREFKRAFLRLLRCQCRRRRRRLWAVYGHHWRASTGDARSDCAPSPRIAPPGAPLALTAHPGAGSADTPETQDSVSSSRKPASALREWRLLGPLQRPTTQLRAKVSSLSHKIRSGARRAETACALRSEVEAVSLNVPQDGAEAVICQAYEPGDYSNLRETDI
T2 sequence (P43140 whole entry): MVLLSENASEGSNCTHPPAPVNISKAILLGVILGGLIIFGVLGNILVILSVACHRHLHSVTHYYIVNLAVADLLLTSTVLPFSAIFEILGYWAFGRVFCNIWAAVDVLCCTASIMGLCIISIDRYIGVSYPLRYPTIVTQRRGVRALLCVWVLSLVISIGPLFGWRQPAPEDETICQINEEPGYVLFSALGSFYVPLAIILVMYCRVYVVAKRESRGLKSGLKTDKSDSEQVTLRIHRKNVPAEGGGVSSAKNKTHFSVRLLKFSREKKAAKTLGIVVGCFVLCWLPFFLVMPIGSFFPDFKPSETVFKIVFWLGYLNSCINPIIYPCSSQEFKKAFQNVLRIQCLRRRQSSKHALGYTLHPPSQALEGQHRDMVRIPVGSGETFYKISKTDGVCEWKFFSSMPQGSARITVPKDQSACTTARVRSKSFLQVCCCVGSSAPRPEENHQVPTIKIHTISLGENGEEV

[5] = target: T3, 5-hydroxytryptamine receptor 1A (Homo sapiens) (UniProt P08908); assay: Agonist activity at the 5-hydroxytryptamine 1A receptor was determined in vitro using a [35S]GTP-gamma-S,; assay type: functional
T3 sequence (whole entry): T1 sequence (P08908 whole entry)

[6] = target: T1, 5-hydroxytryptamine receptor 1A; assay: Antagonism of 5-hydroxytryptamine 1A receptor was determined in vitro using a [35S]GTP-gamma-S,; assay type: functional
[7] = target: T3, 5-hydroxytryptamine receptor 1A (Homo sapiens); assay: In vitro agonist activity at the 5-hydroxytryptamine 1A receptor; assay type: functional
[8] = target: T1, 5-hydroxytryptamine receptor 1A; assay: Antagonism of 5-hydroxytryptamine 1A receptor determined in vitro; assay type: functional
[9] = target: T1, 5-hydroxytryptamine receptor 1A; assay: Antagonism at the 5-hydroxytryptamine 1A receptor was determined in vitro using a [35S]GTP-gamma-S,; assay type: functional
[10] = target: T3, 5-hydroxytryptamine receptor 1A (Homo sapiens); assay: Agonist activity at the 5-hydroxytryptamine 1A receptor determined in vitro using a [35S]GTP-gamma-S,; assay type: functional
[11] = target: T1, 5-hydroxytryptamine receptor 1A; assay: Antagonism at the 5-hydroxytryptamine 1A receptor in vitro; assay type: functional

Structure (SMILES): Fc1ccc2c(C3=CCN(CCOc4cccc5c4OCCO5)CC3)c[nH]c2c1
Ki [1]: 19.8 nM
Ki [2]: 0.15 nM
Ki [3]: 83.6 nM
Ki [4]: 4.1 nM
Emax [5]: 53

Structure (SMILES): Fc1ccc2[nH]cc(C3=CCN(CCOc4cccc5c4OCCO5)CC3)c2c1
Ki [1]: 46.9 nM
Ki [2]: 1.17 nM
IC50 [6]: 684 nM
Emax [7]: 0
IC50 [8]: 1040 nM
Ki [4]: 30 nM
Emax [5]: 11

Ki [2]: 0.01 nM
Structure (SMILES): Fc1ccc2[nH]cc(CC3CCN(CCOc4cccc5c4OCCO5)CC3)c2c1

Structure (SMILES): C1=C(c2c[nH]c3ccccc23)CCN(CCOc2cccc3[nH]ccc23)C1
Ki [1]: 41.2 nM
Ki [2]: 0.03 nM
Ki [3]: 21.6 nM
Emax [7]: 0
IC50 [8]: 33 nM
IC50 [9]: 115 nM
Ki [4]: 0.19 nM
Emax [10]: 7.5

Structure (SMILES): C1=C(c2c[nH]c3ccccc23)CCN(CCOc2cccc3c2OCCO3)C1
Ki [1]: 45 nM
Ki [2]: 0.17 nM
IC50 [6]: 222 nM
Emax [7]: 0
IC50 [8]: 115 nM
Ki [4]: 4.7 nM
Emax [5]: 21

Structure (SMILES): Fc1ccc2c(C3CCN(CCOc4cccc5c4OCCO5)CC3)c[nH]c2c1
Ki [1]: 128 nM
Ki [2]: 4.7 nM
Ki [3]: 19.6 nM
IC50 [6]: 666 nM
Emax [7]: 0
IC50 [8]: 920 nM
Ki [4]: 2.8 nM
Emax [5]: 29.5

Structure (SMILES): C1=C(c2c[nH]c3ncccc23)CCN(CCOc2cccc3ncccc23)C1
Ki [1]: 387 nM
Emax [7]: 0
IC50 [8]: 90 nM
IC50 [9]: 181 nM
Ki [4]: 78 nM
Emax [5]: 0

Structure (SMILES): C1=C(c2c[nH]c3ncccc23)CCN(CCOc2cccc3c2OCCO3)C1
Ki [1]: 276 nM
IC50 [11]: 969 nM
Emax [7]: 0
Ki [4]: 33 nM
Emax [5]: 30

Structure (SMILES): C1=C(c2c[nH]c3ncccc23)CCN(CCOc2cccc3[nH]ccc23)C1
Ki [1]: 175 nM
IC50 [6]: 38.9 nM
Emax [7]: 0
IC50 [8]: 12 nM
Ki [4]: 0.9 nM
Emax [5]: 7

Structure (SMILES): C1=C(c2c[nH]c3ccccc23)CCN(CCOc2cccc3ncccc23)C1
Ki [1]: 93.6 nM
Ki [2]: 0.23 nM
Ki [3]: 92.6 nM
IC50 [6]: 524 nM
Emax [7]: 0
IC50 [8]: 686 nM
Ki [4]: 3.6 nM
Emax [5]: 14
